The results in this text go back to ChEMBL document CHEMBL1122125, “Synthesis and in vivo antitumor activity of potential 5-fluorouracil prodrugs” (1982).

Common to all, as to format: functional
The test system of experiment [1] is Mus musculus. The experiment can be described thus: Antitumor activity was determined for median survival of mice against P-388 leukemia in mice at a dose of 600 mg/kg. The procedure, abridged:
(§1)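 Male B6D2F1J mice implanted ip with 10⁶ P-388 cells on day 0; test agents given ip on days 1–4 (qd × 4) in sterile saline, or in 10% Tween 80 for the lipophilic thioether. Groups of 5 treated mice, with 10–17 untreated controls per experiment. Mice weighed on days 1 and 7 to give the 7-day weight change in g and %. Survival recorded in days as median and range.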

Experiment [2] deals with Mus musculus. The experiment can be described thus: Antitumor activity was determined for average weight on day 1 against P-388 leukemia in mice at a dose of 600 mg/kg. A digest of the protocol:
(§2)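 Male B6D2F1J mice, groups of 5, inoculated ip with 10⁶ P-388 cells on day 0. Drug given ip on days 1-4 (qd × 4) in sterile saline, or in 10% Tween 80 for the poorly water-soluble thioether. Average weight per mouse recorded on day 1, with reweighing on day 7 for percent weight change. Untreated control groups had 10-17 animals per experiment.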

Experiment [3] deals with Mus musculus. The experiment can be described thus: Antitumor activity was determined for 7-day average percent weight change against P-388 leukemia in mice at a dose of 75 mg/kg. A digest of the protocol:
(§3)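 Male B6D2F1J mice given 10⁶ P-388 cells ip on day 0, then treated ip once daily on days 1-4 (qd × 4), 5 mice per dose group. Compounds dosed in sterile saline, except one lipophilic thioether given in 10% Tween 80. Mice weighed on days 1 and 7; mean weight per mouse on day 1 and 7-day weight change reported in g and as percent.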

Experiment [4] relates to Mus musculus. The experiment can be described thus: Percent increase in life span against P-388 leukemia in mice was determined at a dose of 600 mg/kg. Conditions: P388. A digest of the protocol:
(§4)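 Male B6D2F1J mice, 5 per dose group, received 10⁶ P-388 cells ip on day 0. Dosing was ip qd × 4 on days 1-4 in sterile saline, or 10% Tween 80 for the butyl thioether. Median survival times of treated (T) and untreated control (C, 10-17 mice) groups were compared: %ILS = [(T/C) − 1]100. Weights taken on days 1 and 7.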

Experiment [5] has as its system Mus musculus. The experiment can be described thus: Antitumor activity was determined for survival range of mice against P-388 leukemia in mice at a dose of 75 mg/kg. A digest of the protocol: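 Male B6D2F1J mice, 5 per dose group, implanted ip with 10⁶ P-388 leukemia cells on day 0. Drug given ip daily on days 1-4 (qd × 4) in sterile saline, or in 10% Tween 80 for the butyl thioether. Survival range recorded in days. Untreated control groups had 10-17 animals per experiment. Mice weighed on days 1 and 7.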

Another experiment deals with L1210. The experiment in a line: Evaluated for cytotoxicity against L1210 mouse leukemia cells. The settings on record: read-out: ID50 (the source's name). A digest of the protocol:
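L1210 murine leukemia cells in Eagle's minimal essential medium with 15% fetal calf serum, streptomycin (100 μg/mL), penicillin (100 units/mL) and 0.05 mM 2-mercaptoethanol. Cells counted by Coulter counter after 48 h exposure. ID50 is the 50% growth-inhibitory dose. Triplicate assays, standard deviation ±10%.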

Experiment [6] relates to Mus musculus. The experiment in a line: Antitumor activity was determined for median survival of mice against P-388 leukemia in mice at a dose of 150 mg/kg. A digest of the protocol:
as §1

Experiment [7] relates to Mus musculus. The experiment can be described thus: Antitumor activity was determined for average weight on day 1 against P-388 leukemia in mice at a dose of 300 mg/kg. A digest of the protocol:
as §2

Experiment [8] relates to Mus musculus. The experiment in a line: Percent increase in life span against P-388 leukemia in mice was determined at a dose of 75 mg/kg. Conditions: P388. The procedure, abridged: as §4
The subject of experiment [9] is Mus musculus. The experiment in a line: Antitumor activity was determined for survival range of mice against P-388 leukemia in mice at a dose of 300 mg/kg. A digest of the protocol: as §1
Experiment [10] deals with Mus musculus. The experiment in a line: Antitumor activity was determined for survival range of mice against P-388 leukemia in mice at a dose of 150 mg/kg. The procedure, abridged: as §1
Experiment [11] has as its system Mus musculus. The experiment in a line: Antitumor activity was determined for average 7-day weight change against P-388 leukemia in mice at a dose of 75 mg/kg. A digest of the protocol:
as §3

Experiment [12] deals with Mus musculus. The experiment can be described thus: Antitumor activity was determined for average weight on day 1 against P-388 leukemia in mice at a dose of 150 mg/kg. The procedure, abridged: as §3
Experiment [13] deals with Mus musculus. The experiment can be described thus: Antitumor activity was determined for median survival of mice against P-388 leukemia in mice at a dose of 300 mg/kg. The procedure, abridged:
as §1

For experiment [14], the system named is Mus musculus. The experiment can be described thus: Antitumor activity was determined for average weight on day 1 against P-388 leukemia in mice at a dose of 75 mg/kg. A digest of the protocol:
as §2

For experiment [15], the system named is Mus musculus. The experiment in a line: Antitumor activity was determined for 7-day average percent weight change against P-388 leukemia in mice at a dose of 150 mg/kg. The procedure, abridged:
as §3

In experiment [16] the test system is Mus musculus. The experiment can be described thus: Antitumor activity was determined for survival range of mice against P-388 leukemia in mice at a dose of 600 mg/kg. The procedure, abridged:
as §1

Experiment [17] has as its system Mus musculus. The experiment in a line: Antitumor activity was determined for 7-day average percent weight change against P-388 leukemia in mice at a dose of 300 mg/kg. The procedure, abridged:
as §3

The test system of experiment [18] is Mus musculus. The experiment in a line: Percent increase in life span against P-388 leukemia in mice was determined at a dose of 150 mg/kg. The settings on record: P388. The procedure, abridged:
as §4

The test system of experiment [19] is Mus musculus. The experiment can be described thus: Antitumor activity was determined for average 7-day weight change against P-388 leukemia in mice at a dose of 150 mg/kg. The procedure, abridged:
as §3

Experiment [20] concerns Mus musculus. The experiment can be described thus: Antitumor activity was determined for median survival of mice against P-388 leukemia in mice at a dose of 75 mg/kg. The procedure, abridged: as §1
The subject of experiment [21] is Mus musculus. The experiment can be described thus: Percent increase in life span against P-388 leukemia in mice was determined at a dose of 300 mg/kg. Conditions: P388. The procedure, abridged:
as §4

The test system of experiment [22] is Mus musculus. The experiment in a line: Antitumor activity was determined for average 7-day weight change against P-388 leukemia in mice at a dose of 300 mg/kg. The procedure, abridged:
as §3

As for `CCCCSC[C@H]1OC(n2cc(F)c(=O)[nH]c2=O)[C@H](O)[C@@H]1O` (stereo partly drawn), the Survival median in the experiment with Mus musculus [1] is recorded as 4; in the experiment with Mus musculus [6], 11; in the experiment with Mus musculus [13], 11; in the experiment on Mus musculus [20], 11. In addition, the Average weight came out at 26.4 g mouse-1 in the experiment with Mus musculus [2]; 28 g mouse-1 with Mus musculus [7]; 2 g mouse-1 in the experiment on Mus musculus [11]; 27.8 g mouse-1 in the experiment with Mus musculus [12]; 26.6 g mouse-1 in the experiment on Mus musculus [14]; 1.4 g mouse-1 in the experiment with Mus musculus [19]. In the experiment with Mus musculus [22], this compound came in with an Average weight of -0.4 g mouse-1. Moreover, the figures for the Weight change with Mus musculus [3], with Mus musculus [15] and in the experiment on Mus musculus [17] were 8%, 5% and -1%, respectively. The ILS at 600 mg/kg in the experiment with Mus musculus [4] is -67%. Also, the Survival range in the experiment on Mus musculus [5] is 11; in the experiment on Mus musculus [9], 11; with Mus musculus [10] it was 10; in the experiment on Mus musculus [16] it was 3. Further, the IC50 in the experiment on L1210 is 270 µM. In addition, the ILS at 75 mg/kg in the experiment with Mus musculus [8] was -9%. For the same compound, the ILS at 150 mg/kg in the experiment on Mus musculus [18] is -9%. Further, in the experiment on Mus musculus [21], the ILS at 300 mg/kg was -9%.
